# Screening data (PubChem BioAssay)
# CHO parental Ca = counter-screen: ATP calcium response change in parental CHO cells | parental CHO-K1, ATP-induced calcium, Fluo-8 fluorescence | inhibition, % at 5.6 µM | 0.63% of 330,000 active;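 active = inhibition above that plate's mean sample inhibition plus 3 SD, cut at about 26% in these data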;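 note: 0% = ATP-challenged DMSO wells and 100% = DMSO wells without ATP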
#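 Material: Parental CHO cells | Reagent: ATP | Compound dosing: Single nominal dose of 5.6 µM per compound | Detection: Intracellular calcium via Fluo-8 no-wash fluorescent dye | Read-out: % inhibition of ATP-induced calcium mobilization | Benchmarks: Low control ATP plus DMSO, high control DMSO only | Replicates: Singlicate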
# TAAR1 ag = human TAAR1 agonism; CHO RD-HGA16 TAAR1, Fluo-8 calcium fluorescence; vehicle wells 0%, saturating PEA agonist 100%; activation, % at 3 µM; Q96RJ0; 0.99% of 360,000 active;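 active = activation above the mean activation of all test compounds in the run plus 3 SD, cut at about 38% in these data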
# Target sequence (Q96RJ0 whole entry, looked up): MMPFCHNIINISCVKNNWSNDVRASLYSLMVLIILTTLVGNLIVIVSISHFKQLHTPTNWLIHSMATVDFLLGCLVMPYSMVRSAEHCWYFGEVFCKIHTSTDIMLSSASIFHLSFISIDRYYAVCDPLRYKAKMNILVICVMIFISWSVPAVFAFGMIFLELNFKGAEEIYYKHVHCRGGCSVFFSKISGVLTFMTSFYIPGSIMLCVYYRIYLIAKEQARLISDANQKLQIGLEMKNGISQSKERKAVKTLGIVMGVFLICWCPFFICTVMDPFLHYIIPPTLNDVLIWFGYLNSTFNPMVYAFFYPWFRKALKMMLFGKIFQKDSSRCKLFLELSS
#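 Benchmarks: low control DMSO, high control PEA (EC100); System: CHO RD-HGA16 cells carrying human TAAR1 plus Gα16; Detection: Fluo-8 fluorescence, 5 s baseline then 140 s kinetic read; Schedule: 17-24 h plating, Fluo-8 75 min 37 °C, 30 min RT; Read-out basis: % activation from peak over basal fluorescence ratio, DMSO-to-PEA scaled.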
# TAAR1 antag = antagonists of human TAAR1; Q96RJ0; CHO RD-HGA16 TAAR1, Fluo-8 calcium fluorescence, antagonist; inhibition, % at 3 µM; 1.5% of 360,000 active; AID 624466;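 active = inhibition above a per-plate cutoff, the mean inhibition of test compounds on that plate plus 3 SD, cut at about 49% in these data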;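 note: 0% = DMSO plus EC80 beta-PEA response and 100% = DMSO alone without agonist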
#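 Test system: RD-HGA16 CHO cells with stable hTAAR1 and Gα16 / Probe or stimulus: EC80 β-phenethylamine stimulus / Times: seeding 17-24 h prior, 75-min 37 °C, 30-min RT dye loading / Detection: Fluo-8 calcium-sensitive fluorescence / Read-out basis: % inhibition scaled between DMSO and EC80 PEA controls / Repeats: singlicate, one well per test compound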
# GPR7 antag = human neuropeptides B/W receptor 1 antagonism; GPR7-expressing cells, fluorescence antagonist assay; inhibition, % at 4.4 µM; AID 1861; P48145; 1.1% of 290,000 active; in the data active = inhibition above about 16%, passing the limit was not always enough;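 note: cells stimulated with the agonist NPW; 0% = agonist with vehicle and 100% = vehicle without agonist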
# Target sequence (P48145 whole entry, looked up): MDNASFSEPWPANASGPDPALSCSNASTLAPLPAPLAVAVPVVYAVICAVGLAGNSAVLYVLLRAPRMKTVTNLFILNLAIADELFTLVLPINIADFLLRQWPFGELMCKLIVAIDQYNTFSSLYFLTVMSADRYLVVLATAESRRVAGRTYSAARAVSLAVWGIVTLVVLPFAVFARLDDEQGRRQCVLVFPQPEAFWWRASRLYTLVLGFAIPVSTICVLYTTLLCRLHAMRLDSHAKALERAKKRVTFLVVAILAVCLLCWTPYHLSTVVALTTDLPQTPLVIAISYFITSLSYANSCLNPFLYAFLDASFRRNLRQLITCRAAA
# OX1R antag-1 = OX1R (human) antagonism; O43613; OX1R-expressing cells, FRET antagonist read-out; inhibition, % at 6.6 µM; 1.8% of 330,000 active; AID 485270; in the data active = inhibition mostly above about 38%, no sharp cut-off; inactive = mostly below about 40%;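 note: 0% = agonist challenge alone and 100% = reference antagonist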
# OX1R antag-2 = human HCRTR1 antagonism; CHO/OX1R cells, Fluo-8 calcium fluorescence, orexin A; inhibition, % at 5 µM; 0.43% of 330,000 active; AID 434989;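 active = inhibition above its plate's threshold, mean inhibition of all tested compounds on the plate plus 3 SD, cut at about 37% in these data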;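 note: 0% = orexin A challenge wells and 100% = SB-334867-A antagonist wells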
# Numbers without * were called inactive; nt = not tested or not shown. Compounds with a hit are over-represented: about 4.6% of the library has one in this group of screens.
SMILES,CHO parental Ca,TAAR1 ag,TAAR1 antag,GPR7 antag,OX1R antag-1,OX1R antag-2
CCOc1cc(/C=N/NC(=O)c2cccc([N+](=O)[O-])c2)ccc1OS(=O)(=O)c1ccccc1,-6.0,2.0,52.4*,-6.3,17.3,0.1
COc1cccc(CC(=O)OCC(=O)NNC(=O)c2ccc([N+](=O)[O-])cc2)c1,-8.7,-0.7,-33.1,-5.5,59.9*,-11.3
COc1ccc(NC(=O)c2ccccc2F)cc1Cl,-2.2,-0.6,2.1,7.2,35.6,-13.1
Cc1cccc(NC(=O)CSc2nc3ccccc3c(=O)n2C)c1C,nt,6.3,19.9,nt,nt,nt
Cc1cc(N=Nc2ccccc2C(=O)O)c(C)c(C)c1O,6.0,0.3,-27.4,-5.4,49.8*,-3.0
Cc1cc(C)nc(SCC(=O)Nc2ccnc3ccccc23)n1,36.4*,5.4,10.8,-4.1,44.1,35.3
CCc1nc(Nc2ccc(OC)c(OC)c2)c2nnn(Cc3ccccc3Cl)c2n1,30.3*,3.8,20.4,-14.1,25.1,-4.2
CCCN1C[C@H](CSC)C[C@@H]2c3cccc4[nH]cc(c34)C[C@H]21,-17.1,11.4,-4.2,4.3,10.2,-24.3
CCOc1ccc(N2C(=O)CC(NCCc3c[nH]c4ccccc34)C2=O)cc1 (centres undefined),-7.4,8.3,-1.2,-0.7,61.4*,14.0
CN(C)CCCN(C(=O)CCOc1ccccc1)c1nc2c(F)cccc2s1,nt,3.8,-4.9,-4.6,nt,nt
CC(=O)C1=C(C)N(Cc2ccc(F)cc2)C(=S)NC1c1cccc(Br)c1 (centres undefined),nt,-0.1,44.2,nt,nt,nt
O=C(COC(=O)c1ccc(O)cc1)Nc1cc(S(=O)(=O)N2CCOCC2)ccc1N1CCOCC1,nt,6.7,13.4,nt,nt,nt
O=C(COC(=O)c1cc(Cl)ccc1O)NCCNC(=O)COC(=O)c1cc(Cl)ccc1O,18.0,2.9,6.8,-2.6,24.8,0.9
Cc1ccc(NC(=O)CN2CCN(S(=O)(=O)c3ccc(F)cc3)CC2)cc1C,-10.0,8.6,1.8,nt,6.6,-13.8
CCOC(=O)c1c(C)[nH]c(C(=O)COC(=O)[C@H](C)N2C(=O)C3CCCCC3C2=O)c1C (some centres undefined),nt,20.3,55.7*,nt,nt,nt
O=C(CCc1nnc(Cc2ccc3c(c2)OCO3)o1)N(CC1CCC1)CC1CCCO1 (centres undefined),-19.0,-1.1,-10.3,-12.7,15.0,-18.2
CCC(=O)N1CCc2cc(S(=O)(=O)NCCC(=O)N3CC=C(c4ccccc4)CC3)ccc21,11.6,3.6,17.1,-3.0,55.4*,4.7
N/C(=N\OC(=O)/C=C/c1ccccc1Cl)c1ccncc1,-12.7,0.9,11.1,0.4,19.4,-3.8
COc1ccc(NC(=O)Nc2nnc(-c3ccncc3)s2)cc1,9.1,17.1,49.0*,-12.7,7.5,-11.6
CC(=O)c1cccc(NC(=O)Nc2nc(C)cc(C)n2)c1,-1.3,0.6,-17.8,-5.6,58.7*,0.3
CCOC(=O)c1cccc(NC(=O)COc2nsnc2N2CCOCC2)c1,10.4,13.0,49.6*,16.3,17.8,-80.5
Cc1ccnc(N/C=C(/NC(=O)c2ccccc2)C(=O)N/N=C\c2ccc(Cl)cc2)n1,-17.7,6.7,-3.6,2.8,17.0,-33.2
COc1ccc(CNCCC(c2ccc(OC(C)C)cc2)C(C)C)cc1OC (centres undefined),-14.5,23.9,13.4,19.4,-0.7,-34.4
COc1ccc(CNC(=O)c2ccc3ccccc3n2)cc1OC,45.5*,3.9,8.2,14.9,51.8*,9.4
Cn1c(CN2CCOCC2)nnc1SCC(=O)Nc1cc(Cl)ccc1Cl,1.9,0.5,7.6,-0.8,15.4,-4.9
SMILES,CHO parental Ca,TAAR1 ag,TAAR1 antag,GPR7 antag,OX1R antag-1,OX1R antag-2
COC(=O)[C@]12C[C@H](CC(=O)NCc3cccc(C(F)(F)F)c3)C(=O)N(Cc3ccccc3)C1=C[C@H](C(C)(C)C)O[C@@H]2C,nt,-2.0,-15.4,nt,nt,nt
COc1ccccc1-c1noc(CCC(=O)N2CCN(c3cc(C)ccc3C)CC2)n1,-23.5,8.1,56.0*,nt,13.5,-8.8
O=C(NCc1cccc(F)c1)c1cccc2c1C(=O)c1ccc(N3CCCC3)cc1S2(=O)=O,3.5,nt,nt,nt,19.7,9.5
Cc1cc(OCCNCCO)cc(C)c1Cl,-12.2,20.4,2.7,-9.2,24.8,-6.2
Cn1c2ccccc2c(=O)c2ccc(C#Cc3ccc(N)cc3)cc21,0.2,3.6,38.0,-3.5,31.4,0.2
COC(=O)[C@]12CCCCC=C1N(Cc1ccc3c(c1)OCO3)C(=O)[C@H](CC(=O)N1CCC(c3ccccc3)CC1)C2,nt,0.7,56.4*,nt,nt,nt
COc1ccccc1NC(=O)c1cnc(Nc2ccccc2OC)c2ccccc12,-33.1,-0.5,16.2,-19.6,73.8*,-11.4
O=C(Nc1cccc([N+](=O)[O-])c1)Nc1ccc2c(c1)CCC2,43.2*,2.5,30.9,19.2,61.6*,4.8
COc1ccc(C(OCC(O)CN(C)C2CCCCC2)c2ccc(OC)cc2)cc1 (centres undefined),-18.6,8.1,-7.1,20.3*,8.1,-13.4
Oc1ccc(N=Nc2ccc3ccccc3c2)cc1,43.1*,0.0,12.8,-2.8,-1.1,4.9
Cc1ccc(C(=O)NC(=S)NNC(=O)CCN2CCOCC2)cc1,15.9,1.1,-7.4,-7.0,9.1,0.8
COc1ccc(/C=C2\N=C(C)OC2=O)cc1OC(C)=O,nt,0.1,8.5,-13.0,nt,nt
Cc1cc(C)cc(N(CC(=O)NCc2ccc(F)cc2)C(=O)c2snc(C(N)=O)c2N)c1,-14.7,40.8*,17.0,2.3,8.7,-23.4
O=C(Nc1ccc(Cl)cc1)OCc1ccccn1,40.2*,9.2,11.8,3.1,21.4,19.7
O=C(COc1cccc(Cl)c1)Nc1ccccc1N1CCCCC1,-22.4,-1.0,-20.6,nt,25.3,-24.7
Cc1ccc2oc(C(=O)NCC(c3ccco3)N(C)C)c(C)c2c1 (centres undefined),-31.9,6.9,-18.4,0.4,10.3,-19.7
O=C1NC(Cc2ccc(O)cc2)c2nc3ccc(F)cc3c(=O)n2-c2ncccc21 (centres undefined),nt,2.0,-2.0,nt,nt,nt
O=C(NCc1nc2ccccc2[nH]1)C1=C[C@H](c2csc3ccccc23)C[C@H](OCc2ccc(CO)cc2)O1,1.8,14.6,48.8*,nt,11.8,7.5
O=C(CN1CCN(c2ccccc2)CC1)N/N=C/c1cccc(F)c1,-7.0,7.9,-8.6,-4.0,3.2,-5.7
Cc1ccc(N(CC(=O)NCc2ccc3c(c2)OCO3)S(=O)(=O)c2c(C)noc2C)cc1,-19.9,-0.7,-26.4,-8.3,60.2*,-8.3
